Source: PubChem BioAssay
Rows were chosen to be rich in hits. Some 4.7% of all compounds tested hit in one or more screens of this group.
IMP-1 inh: IMP-1 metallo-beta-lactamase inhibitors, primary screen, biochemical, epi-absorbance readout, Pseudomonas aeruginosa enzyme; metallo-beta-lactamase IMP-1 (Pseudomonas aeruginosa); hit rate 0.45% among 290,000; purified IMP-1, nitrocefin hydrolysis, epi-absorbance fluorescence; inhibition, % at 5.6 µM;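 active = inhibition above the mean plus 3 SD of all compounds in the same screening run, cut at about 4.5% in these data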;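 note: 0% = IMP-1 with DMSO and 100% = DMSO wells lacking enzyme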
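assay system = purified recombinant IMP-1 metallo-beta-lactamase enzyme | schedule = 15 min preincubation plus 25 min reaction at 25 °C | signal = Epi-absorbance fluorescence, 480 nm excitation, 530 nm emission | read-out basis = percent inhibition from optical density relative to buffer-blank wells | controls = IMP-1 with DMSO as 0%, enzyme-free DMSO as 100%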
VIM-2 inhibitor: VIM-2 metallo-beta-lactamase inhibitors, primary screen, biochemical, epi-absorbance readout, Pseudomonas aeruginosa enzyme; purified VIM-2, nitrocefin hydrolysis, epi-absorbance fluorescence; inhibition, % at 5.6 µM; hit rate 0.89% among 290,000;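 active = inhibition above the mean of all tested compounds plus 3 SD, cutoff set per screening run, cut at about 7.5% in these data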;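 note: red hydrolysis product quenches plate fluorescence so inhibitors raise well fluorescence; 0% = enzyme with DMSO and 100% = DMSO without enzyme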
Mdm2-MdmX inh: inhibitors of human Mdm2-MdmX association, primary screen, cell-based, luminescence, split luciferase, SaOS-2, uHTS; Protein Mdm4 (Homo sapiens) + E3 ubiquitin-protein ligase Mdm2 (Homo sapiens), …; SaOS-2 split-luciferase Mdm2/MdmX complementation; inhibition, % at 8 µM; hit rate 3% among 330,000;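 active = inhibition of at least 50% at 8 µM in the primary screen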
Target sequence (O15151 whole entry, looked up): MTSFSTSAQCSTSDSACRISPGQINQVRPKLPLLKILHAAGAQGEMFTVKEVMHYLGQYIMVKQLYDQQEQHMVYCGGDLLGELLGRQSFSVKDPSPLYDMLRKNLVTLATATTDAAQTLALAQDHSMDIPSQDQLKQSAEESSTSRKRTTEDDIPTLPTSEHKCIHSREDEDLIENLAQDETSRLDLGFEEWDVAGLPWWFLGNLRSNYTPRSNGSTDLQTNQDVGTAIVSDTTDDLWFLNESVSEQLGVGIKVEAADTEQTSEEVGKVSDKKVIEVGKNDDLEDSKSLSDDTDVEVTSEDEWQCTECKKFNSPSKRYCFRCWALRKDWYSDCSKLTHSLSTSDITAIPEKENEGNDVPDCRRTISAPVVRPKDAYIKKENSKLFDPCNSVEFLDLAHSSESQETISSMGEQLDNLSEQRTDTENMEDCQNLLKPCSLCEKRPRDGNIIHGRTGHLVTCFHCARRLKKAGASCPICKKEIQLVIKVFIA
Target sequence (Q00987 whole entry, looked up): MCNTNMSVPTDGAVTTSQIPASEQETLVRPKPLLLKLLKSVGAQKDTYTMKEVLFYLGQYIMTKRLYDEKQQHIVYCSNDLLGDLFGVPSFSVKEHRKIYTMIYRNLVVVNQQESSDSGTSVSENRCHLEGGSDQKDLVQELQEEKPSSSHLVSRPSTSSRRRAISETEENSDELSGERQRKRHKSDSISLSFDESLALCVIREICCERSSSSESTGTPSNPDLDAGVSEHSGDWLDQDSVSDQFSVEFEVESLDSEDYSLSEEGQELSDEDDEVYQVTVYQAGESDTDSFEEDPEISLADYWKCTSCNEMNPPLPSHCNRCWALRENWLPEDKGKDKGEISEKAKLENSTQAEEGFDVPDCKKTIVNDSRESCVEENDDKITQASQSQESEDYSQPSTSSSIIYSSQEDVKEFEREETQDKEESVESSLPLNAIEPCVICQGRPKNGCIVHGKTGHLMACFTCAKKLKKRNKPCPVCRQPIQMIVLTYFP
697 NFkB inh: inhibitors of PMA/ionomycin-induced NF-kB reporter, 697 cells, primary screen, B-cell NF-kB inhibitor project, cell-based, luminescence, uHTS; hit rate 0.33% among 330,000; 697 B-cell NF-kB luciferase reporter, 16 h; inhibition, % at 4 µM; AID 435022, 2010; in the data active = inhibition above about 35%
Jurkat NFkB inh: inhibitors of induced NF-kB luciferase reporter, primary screen, TCR NF-kB activation inhibitor project, cell-based, luminescence, uHTS; Jurkat, PMA/ionomycin-induced NF-kB luciferase reporter; inhibition, % at 4 µM; hit rate 0.53% among 330,000; AID 435003, 2010; in the data active = inhibition above about 50%
aSyn 5UTR inh: MLPCN primary screen, SNCA 5' untranslated region; AID 1813, 2009; hit rate 0.82% among 300,000; alpha-synuclein 5'UTR reporter, inhibitor activity; inhibition, % (tested at 7.5 µM); in the data active = inhibition above about 60%;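 note: H4 neuroglioblastoma cells stably carrying SNCA 5'UTR luciferase fusion; 0% = DMSO wells and 100% = positive control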
* hit, by the source's call; · = no result shown.

SMILES	IMP-1 inh	VIM-2 inhibitor	Mdm2-MdmX inh	697 NFkB inh	Jurkat NFkB inh	aSyn 5UTR inh
O=C(c1ccc(F)cc1)C1CCN(C(=O)c2ccccc2F)CC1	0	-2	17	-15	-6	14
O=C(O)c1cccc(N/N=C/c2cccs2)c1	0	3	-51	-36	42	96*
COc1ccc(N(CC(=O)Nc2cc(Cl)ccc2C)S(=O)(=O)c2c(C)noc2C)cc1	0	-2	49	-76	48	78*
CCOC(=O)COc1c(OC)cc(Cl)cc1C1Nc2ccccc2C(=O)N1c1cccc(C)c1 (stereo unspecified)	5.6*	-3	5	-21	-21	-22
COC(=O)[C@@]12CCCN1[C@H](c1ccc(-c3ccc(F)cc3)cc1)[C@H]1C(=O)N(C)C(=O)[C@H]12	·	·	26	16	3	5
COc1cc([C@@H]2c3cc4c(cc3[C@@H](NC3CCN(Cc5ccccc5)CC3)[C@H]3COC(=O)[C@H]23)OCO4)cc(OC)c1O	·	·	·	·	·	103*
Cc1ccc(NC(=O)CN(C)C(=O)Cn2ncc(Cl)c(Cl)c2=O)cc1	-1	-2	·	·	·	82*
CCOc1ccc2c(c1)c1nc3ccccc3nc1n2C	0	8.4*	·	·	·	-45
O=C(CNC(=O)c1cccc(F)c1)OCC(=O)N1CCCc2ccccc21	-4	-6	4	-35	5	-7
O=C(CNC(=O)c1sc2ccccc2c1Cl)NCc1cccc(C(F)(F)F)c1	·	·	36	16	18	-5
COC(=O)c1ccc(N(C(=O)c2ccco2)C(C(=O)NC2CCCC2)c2ccco2)cc1 (stereo unspecified)	4.5*	3	-14	19	9	-8
Cc1ccc(-n2c(SCC(=O)N3CCCCC3)nc(O)c(Cc3ccccc3)c2=O)cc1	9.3*	-1	21	-22	2	3
O=C(COc1ccc2c3c(c(=O)oc2c1)CCCC3)NCCCN1CCOCC1	-1	11*	-14	3	-4	12
CN(Cc1ccccc1)C(=O)c1ccc(NC(=O)C2CCCN(C(=O)OC(C)(C)C)C2)cc1 (stereo unspecified)	·	·	2	-4	18	·
COc1ccc(C(=O)Nc2cc(OC)cc3cccnc23)cc1	-1	-1	4	-5	-23	-10
COc1cc(/C=C/c2ccc3c(Br)cc(Br)c(O)c3n2)ccc1O	-3	-3	·	·	·	65*
CC(=O)Nc1ccc(S(=O)(=O)N(C)CC(=O)NNc2c(F)c(F)cc(F)c2F)cc1	·	·	-14	-25	-4	·
C/C(=N\Nc1ccc([N+](=O)[O-])cc1[N+](=O)[O-])C(C)C(C)C (stereo unspecified)	-3	-4	14	4	-10	14
COc1ccc(OCC(=O)NNC(=O)c2ccccn2)cc1	-4	-3	28	19	5	0
CC(=O)Nc1sc(N/N=C/c2ccccc2)nc1-c1ccc(C)cc1	-2	-3	-12	-18	-7	-50
Cc1csc(NC(=O)C2COc3ccccc3O2)n1 (stereo unspecified)	-1	0	-20	-53	-117	62*
Cc1ccccc1OCC(=O)Nc1cccc(C(=O)O)c1	1	1	·	·	·	105*
CCN(CC)CCNC(=O)c1ccc(Cl)c(S(=O)(=O)Nc2ccccc2OC)c1	5.4*	-1	12	16	-13	9
O=C(COc1ccccc1F)Nc1nnc(C2CCCC2)s1	0	1	-8	-5	11	-48
CC(=O)N(C)c1ccc(NC(=O)Cc2cccs2)cc1	-2	1	7	14	-9	-47
SMILES	IMP-1 inh	VIM-2 inhibitor	Mdm2-MdmX inh	697 NFkB inh	Jurkat NFkB inh	aSyn 5UTR inh
CC(C)NC(=O)c1ccc(N(Cc2ccccc2)S(C)(=O)=O)cc1	-4	-2	-10	1	2	3
COc1ccc(C(=O)/C=C2\NCCc3cc(OC)c(OC)cc32)cc1OC	-3	3	26	21	-6	64*
Cc1nc(NCc2cccnc2)c2c3c(sc2n1)CC(C)CC3 (stereo unspecified)	-1	9.9*	-17	-4	-14	-30
O=C(O)c1ccc(Sc2nnnn2-c2ccccc2)c([N+](=O)[O-])c1	-4	0	5	-4	-3	9
COc1ccc2nc(C)cc(NCCN3CCOCC3)c2c1	-2	-1	17	-1	3	-3
CNC(=O)C(=O)NCCCN1CCOCC1	-2	-2	13	6	15	-5
CC1(C)N=C(N)N=C(N)N1c1ccccc1	-3	0	-4	-44	22	99*
Cc1ccc(Nc2cc(C)nc3c(C)cccc23)cc1	-2	4	23	-7	11	17
CCOc1ccc(NC(=O)CCS(=O)(=O)c2ccc(Br)cc2)cc1	16*	-3	-3	22	4	2
Cn1c2ccccc2c(=O)c2ccc(-c3ccc4c(c3)OCO4)cc21	-1	9.3*	-140	-207	-60	-145
N#C/C(=C\c1ccc[nH]1)C(=O)Nc1ccccc1F	-2	-3	-54	-42	-54	·
CCc1cc2c(=O)n(CCCOC)c(SCC(=O)Nc3oc(C)c4c(C)n[nH]c(=O)c34)nc2s1	·	·	26	17	-3	-1
Cc1ccc(SSc2cc(C)ccc2N)c(N)c1	·	·	7	-147	-92	-203
O=C(O)c1ccccc1OCc1ccccc1Br	1	9.1*	16	11	5	-14
O=C1C=C(NCCN2CCOCC2)C(=O)c2cnccc21	-4	-4	·	·	·	131*
CCCc1[nH]nc2c1C(c1ccc(OCCN3CCOCC3)c(OCC)c1)C(C#N)=C(N)O2 (stereo unspecified)	-3	8.7*	-4	10	2	-23
O=C(Cc1ccc(S(=O)(=O)N2CCOCC2)s1)N1CCN(S(=O)(=O)c2cccc(Cl)c2)CC1	·	·	24	-11	-9	19
COc1ccc(NC(=O)COC(=O)c2ncc(Cl)c(Cl)c2Cl)c(OC)c1	-3	-4	6	-4	13	-10
O=C(Nc1cccc(C(F)(F)F)c1)C(=O)N1CCCCC1	0	-1	6	-3	-19	-45
O=c1c2sc(-c3ccccc3)cc2nc2n1CCC2	4	1	-57	-142	-63	82*
CCC(=O)Nc1ccc(C(=O)CSc2nnc(-c3ccccc3F)n2C2CC2)cc1	5.5*	2	-3	-53	36	4
O=C(Nc1ccc2nc(-c3ccco3)c(-c3ccco3)nc2c1)NC1CC1	1	-3	-39	-33	-21	-65
CCN(C[C@H]1N[C@@](Cc2ccccc2)(C(=O)OC)[C@H]2C(=O)N(Cc3ccccc3)C(=O)[C@@H]12)C(=O)Nc1ccc(F)cc1	·	·	37	-5	10	·
COC(=O)c1cc(C)sc1NC(=O)c1ccco1	0	8.1*	21	-16	3	3
